# Tested on: U2OS
# Test: Multiplex assay against U2OS
# Format: toxicity, cell-based
# Settings: human
# Outline: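 Per cents of healthy-nucleus cells form the tubulin, mitochondrial-mass and membrane-permeability phenotype values. Live cells were stained at seeding with Hoechst33342, BioTracker Green Microtubule Cytoskeleton Dye, MitoTracker Red and Annexin V Alexa Fluor 680. After compound addition they were imaged on a CQ1 microscope at 37°C and 5% CO2, and CellPathfinder machine-learning gating split them into Hoechst high-intensity objects or normal cells, normal cells into healthy, pyknosed or fragmented nuclei, and pyknosed cells into mitotic or apoptotic.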
# [1] = 12 h, 1 µM, compound concentration 1 uM, replicate 1
# [2] = 12 h, 1 µM, compound concentration 1 uM, replicate 2
# [3] = 12 h, 10 µM, compound concentration 10 uM, replicate 1
# [4] = 12 h, 10 µM, compound concentration 10 uM, replicate 2
# [5] = 24 h, 1 µM, compound concentration 1 uM, replicate 1
# [6] = 24 h, 1 µM, compound concentration 1 uM, replicate 2
# [7] = 24 h, 10 µM, compound concentration 10 uM, replicate 1
# [8] = 24 h, 10 µM, compound concentration 10 uM, replicate 2
# [9] = 48 h, 1 µM, compound concentration 1 uM, replicate 1
# [10] = 48 h, 1 µM, compound concentration 1 uM, replicate 2
# [11] = 48 h, 10 µM, compound concentration 10 uM, replicate 1
# [12] = 48 h, 10 µM, compound concentration 10 uM, replicate 2
smiles,measurement,setting,value
N#CCNC(=O)c1ccc(-c2ccnc(Nc3ccc(N4CCOCC4)cc3)n2)cc1 [MOMELOTINIB],Population Apoptotic (%),[1],70%
same,Population Fragmented Nuclei (%),[1],12%
same,Population Healthy Nuclei (%),[1],77%
same,Population Hoechst High Intensity Objects (%),[1],5%
same,Population Membrane Permeable-Phenotype (%),[1],9%
same,Population Mitochondria Different-Phenotype (%),[1],6%
same,Population Mitotic Cells (%),[1],29%
same,Population Normal (%),[1],94%
same,Population Pyknosed Nuclei (%),[1],10%
same,Population Tubulin-Different-Phenotype (%),[1],18%
same,Total Cell Count,[1],3583
same,Population Apoptotic (%),[2],60%
same,Population Fragmented Nuclei (%),[2],1%
same,Population Healthy Nuclei (%),[2],88%
same,Population Hoechst High Intensity Objects (%),[2],8%
same,Population Membrane Permeable-Phenotype (%),[2],2%
same,Population Mitochondria Different-Phenotype (%),[2],13%
same,Population Mitotic Cells (%),[2],40%
same,Population Normal (%),[2],91%
same,Population Pyknosed Nuclei (%),[2],9%
same,Population Tubulin-Different-Phenotype (%),[2],11%
same,Total Cell Count,[2],3119
same,Population Apoptotic (%),[3],44%
same,Population Fragmented Nuclei (%),[3],18%
same,Population Healthy Nuclei (%),[3],57%
same,Population Hoechst High Intensity Objects (%),[3],6%
same,Population Membrane Permeable-Phenotype (%),[3],10%
same,Population Mitochondria Different-Phenotype (%),[3],20%
same,Population Mitotic Cells (%),[3],55%
same,Population Normal (%),[3],93%
same,Population Pyknosed Nuclei (%),[3],23%
same,Population Tubulin-Different-Phenotype (%),[3],20%
same,Total Cell Count,[3],180
same,Population Apoptotic (%),[4],13%
same,Population Fragmented Nuclei (%),[4],27%
same,Population Healthy Nuclei (%),[4],47%
same,Population Hoechst High Intensity Objects (%),[4],10%
same,Population Membrane Permeable-Phenotype (%),[4],0%
same,Population Mitochondria Different-Phenotype (%),[4],6%
same,Population Mitotic Cells (%),[4],86%
same,Population Normal (%),[4],89%
same,Population Pyknosed Nuclei (%),[4],24%
same,Population Tubulin-Different-Phenotype (%),[4],6%
same,Total Cell Count,[4],56
same,Population Apoptotic (%),[5],42%
same,Population Fragmented Nuclei (%),[5],14%
same,Population Healthy Nuclei (%),[5],78%
same,Population Hoechst High Intensity Objects (%),[5],3%
same,Population Membrane Permeable-Phenotype (%),[5],10%
same,Population Mitochondria Different-Phenotype (%),[5],9%
same,Population Mitotic Cells (%),[5],57%
same,Population Normal (%),[5],96%
same,Population Pyknosed Nuclei (%),[5],7%
same,Population Tubulin-Different-Phenotype (%),[5],17%
same,Total Cell Count,[5],3609
same,Population Apoptotic (%),[6],66%
same,Population Fragmented Nuclei (%),[6],7%
same,Population Healthy Nuclei (%),[6],86%
same,Population Hoechst High Intensity Objects (%),[6],10%
same,Population Membrane Permeable-Phenotype (%),[6],6%
same,Population Mitochondria Different-Phenotype (%),[6],15%
same,Population Mitotic Cells (%),[6],33%
same,Population Normal (%),[6],89%
same,Population Pyknosed Nuclei (%),[6],5%
same,Population Tubulin-Different-Phenotype (%),[6],8%
same,Total Cell Count,[6],3108
same,Population Apoptotic (%),[7],61%
same,Population Fragmented Nuclei (%),[7],20%
same,Population Healthy Nuclei (%),[7],46%
same,Population Hoechst High Intensity Objects (%),[7],8%
same,Population Membrane Permeable-Phenotype (%),[7],13%
same,Population Mitochondria Different-Phenotype (%),[7],20%
same,Population Mitotic Cells (%),[7],38%
same,Population Normal (%),[7],91%
same,Population Pyknosed Nuclei (%),[7],33%
same,Population Tubulin-Different-Phenotype (%),[7],20%
same,Total Cell Count,[7],194
same,Population Apoptotic (%),[8],45%
same,Population Fragmented Nuclei (%),[8],31%
same,Population Healthy Nuclei (%),[8],52%
same,Population Hoechst High Intensity Objects (%),[8],5%
same,Population Membrane Permeable-Phenotype (%),[8],28%
same,Population Mitochondria Different-Phenotype (%),[8],34%
same,Population Mitotic Cells (%),[8],54%
same,Population Normal (%),[8],94%
same,Population Pyknosed Nuclei (%),[8],16%
same,Population Tubulin-Different-Phenotype (%),[8],14%
same,Total Cell Count,[8],59
same,Population Apoptotic (%),[9],27%
same,Population Fragmented Nuclei (%),[9],9%
same,Population Healthy Nuclei (%),[9],82%
same,Population Hoechst High Intensity Objects (%),[9],3%
same,Population Membrane Permeable-Phenotype (%),[9],2%
same,Population Mitochondria Different-Phenotype (%),[9],18%
same,Population Mitotic Cells (%),[9],72%
same,Population Normal (%),[9],96%
same,Population Pyknosed Nuclei (%),[9],7%
same,Population Tubulin-Different-Phenotype (%),[9],19%
same,Total Cell Count,[9],3211
same,Population Apoptotic (%),[10],100%
same,Population Fragmented Nuclei (%),[10],7%
same,Population Healthy Nuclei (%),[10],89%
same,Population Hoechst High Intensity Objects (%),[10],2%
same,Population Membrane Permeable-Phenotype (%),[10],8%
same,Population Mitochondria Different-Phenotype (%),[10],17%
same,Population Mitotic Cells (%),[10],0%
same,Population Normal (%),[10],97%
same,Population Pyknosed Nuclei (%),[10],2%
same,Population Tubulin-Different-Phenotype (%),[10],22%
same,Total Cell Count,[10],3226
same,Population Apoptotic (%),[11],72%
same,Population Fragmented Nuclei (%),[11],29%
same,Population Healthy Nuclei (%),[11],26%
same,Population Hoechst High Intensity Objects (%),[11],4%
same,Population Membrane Permeable-Phenotype (%),[11],20%
same,Population Mitochondria Different-Phenotype (%),[11],20%
same,Population Mitotic Cells (%),[11],27%
same,Population Normal (%),[11],95%
same,Population Pyknosed Nuclei (%),[11],43%
same,Population Tubulin-Different-Phenotype (%),[11],25%
same,Total Cell Count,[11],241
same,Population Apoptotic (%),[12],53%
same,Population Fragmented Nuclei (%),[12],33%
same,Population Healthy Nuclei (%),[12],44%
same,Population Hoechst High Intensity Objects (%),[12],11%
same,Population Membrane Permeable-Phenotype (%),[12],26%
same,Population Mitochondria Different-Phenotype (%),[12],38%
same,Population Mitotic Cells (%),[12],46%
same,Population Normal (%),[12],88%
same,Population Pyknosed Nuclei (%),[12],22%
same,Population Tubulin-Different-Phenotype (%),[12],26%
same,Total Cell Count,[12],71

# Source: ChEMBL document CHEMBL4689842, “EUbOPEN Chemogenomics Library wave 1” (2021)
